Experimental data reported in ChEMBL document CHEMBL1141142, “Application of fluorescence microscopy for investigation of cellular distribution of dinuclear platinum anticancer drugs” (J Med Chem, 2005).

Columns and labels:
Type in all cases: functional
Homo sapiens = species on record: Homo sapiens; test: Relative ratio of IC50 values in both cell lines (U2-OS/Pt)/U2-OS)
How it was run: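 Ratio of IC50 in U2-OS/Pt over U2-OS, both from the 72 h MTT growth-inhibition assay (quadruplicate wells, five dilutions, OD 590 nm, IC50 derived graphically).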

[1] = Inhibitory concentration required for in vitro cytotoxic activity against human U2-OS osteosarcoma cell line
How it was run: (§1)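 MTT growth inhibition; U2-OS or cisplatin-resistant U2-OS/Pt monolayers in DMEM with 10% fetal calf serum, penicillin/streptomycin; (3-5) × 10³ cells/well, attached overnight; five dilutions (from 1 mg/mL stocks in water or dimethylformamide) added in quadruplicate; 72 h exposure; MTT ~120 min, DMSO dissolution, OD 590 nm; IC50 versus control read graphically.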

[2] = Inhibitory concentration required for in vitro cytotoxic activity against human U2-OS osteosarcoma cell line (cisplatin Resistant); how it was run: as §1

Sequence	RF (Homo sapiens)	IC50 [1] [µM]	IC50 [2] [µM]
CISPLATIN [listing 1 of 2 here]	2.5		
CISPLATIN [listing 2 of 2 here]		2.9	7.3
